Active and inactive are the calls of the source. No cut-off for these calls is given here.
Experiments:
[1] = test system: Raji; experiment: Cytotoxicity against human Raji cells assessed as reduction in cell viability incubated for 24 hrs by Cell-titer glo Luminescent assay; format: cell-based
Method in brief: (§1)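 Cells (Raji, RAW 264.7 or donor PBMCs) plated at 1 × 10⁴ per well in medium with 10% FBS. Treated for 24 h at 37 °C, 5% CO₂ with 100, 50, 25, 12.5, 6.25 or 3.125 μM compound, or buffer containing 0.2% DMSO. Viability read by CellTiter-Glo luminescence; killing rate = (1 − RLU compound/RLU control) × 100%; triplicate, mean ± SEM.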

[2] = Cytotoxicity against human PBMC cells assessed as reduction in cell viability at 6.3 uM incubated for 24 hrs by Cell-titer glo Luminescent assay; format: cell-based; method in brief: as §1
[3] = Cytotoxicity against human PBMC cells assessed as reduction in cell viability incubated for 24 hrs by Cell-titer glo Luminescent assay; format: cell-based; details: dose 3.125-100 µM; method in brief: as §1
[4] = test system: RAW264.7; experiment: Cytotoxicity against mouse RAW264.7 cells assessed as reduction in cell viability incubated for 24 hrs by Cell-titer glo Luminescent assay; format: cell-based; details: RAW264.7, 24 h; method in brief: as §1
[5] = Cytotoxicity against human PBMC cells assessed as reduction in cell viability at 100 uM incubated for 24 hrs by Cell-titer glo Luminescent assay relative to control; format: cell-based; method in brief: as §1
[6] = target: T1, Programmed cell death 1 ligand 1 (Homo sapiens, UniProt Q9NZQ7); experiment: Binding affinity to human PD-L1 expressed in CHOK1 cells assessed as inhibition of PD1/PDL1 protein-protein interaction at 500 nM incubated for 30 mins by flow cytometry analysis; format: cell-based; details: CHO-K1
Method in brief: (§2)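 CHO-K1-hPD-L1 cells, 5 × 10⁵ per tube in PBS with 2% FBS, incubated with hPD-1/Fc (10 μg/mL final) at 4 °C for 30 min. Compound added at 500 nM final and incubated a further 30 min at 4 °C, then stained with APC anti-human IgG Fc. Percentage of hPD-1-bound cells read by flow cytometry. Blocking efficacy calculated against a no-inhibitor positive control and parental CHO-K1 negative control.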

[7] = Volume of distribution at steady state in male Sprague-Dawley rat at 4 mg/kg, iv measured up to 24 hrs by LC-MS/MS analysis; format: ADME, organism-based; details: in vivo, read-out: Vdss
Method in brief: (§3)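 Male Sprague Dawley rats (n = 6, 6−8 weeks, 200−300 g), single 4 mg/kg iv dose in 25% MPD/10% RH40/65% water, freshly prepared. About 0.2 mL blood drawn at 0.08, 0.25, 0.5, 1, 2, 4, 8, 24 h into EDTA-K2, centrifuged 4000g 5 min at 4 °C; plasma assayed by LC−MS/MS; noncompartmental parameters reported as mean ± SD.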

[8] = AUClast in male Sprague-Dawley rat at 4 mg/kg, iv measured up to 24 hrs by LC-MS/MS analysis; format: ADME, organism-based; set-up: route intravenous, dose 4 mg/kg, time <=24; details: in vivo; method in brief: as §3
[9] = target: T1, Programmed cell death 1 ligand 1; experiment: Inhibition of human PD-L1 cocultured in PBMC cells assessed as inhibition of PD1/PDL1 interaction mediated increase in IFN-gamma secretion at 0.1 uM incubated for 72 hrs by ELISA relative to control; format: cell-based
Method in brief: (§4)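 Healthy-donor PBMCs, 1 × 10⁵ per well in RPMI 1640 with 10% FBS, stimulated with anti-CD3/anti-CD28 (1:1, 0.8 μg/mL final) plus PD-L1/Fc at 10 μg/mL final. Compound added at 0.1 or 1 μM final and cocultured 72 h at 37 °C, 5% CO₂. Supernatant IFN-γ measured by ELISA; quadruplicate, mean ± SEM.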

[10] = Half-life in male Sprague-Dawley rat at 4 mg/kg, iv measured up to 24 hrs by LC-MS/MS analysis; format: ADME, organism-based; details: in vivo; method in brief: as §3
[11] = Plasma concentration in male Sprague-Dawley rat at 15 mg/kg, po measured up to 24 hrs by LC-MS/MS analysis; format: ADME, organism-based
Method in brief: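 Male Sprague Dawley rats (n = 6, 6−8 weeks, 200−300 g) given a single 15 mg/kg oral dose in 25% MPD/10% RH40/65% water. Blood sampled at 0.25, 0.5, 1, 2, 4, 8, 24 h into EDTA-K2 and spun to plasma; LC−MS/MS analysis, quantifiable limit 0.5 ng/mL.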

[12] = Dose normalized AUClast in male Sprague-Dawley rat at 4 mg/kg, iv measured up to 24 hrs by LC-MS/MS analysis; format: ADME, organism-based; details: in vivo; method in brief: as §3
[13] = MRT (0 to infinity) in male Sprague-Dawley rat at 4 mg/kg, iv measured up to 24 hrs by LC-MS/MS analysis; format: ADME, organism-based; details: in vivo; method in brief: as §3
[14] = Acute toxicity in C57BL/6J mouse xenografted with MC38 cells assessed as mortality at 15 mg/kg, ip QD for 3 week; format: organism-based; details: in vivo, 504 h, time 3 weeks
[15] = test system: MC-38; experiment: Antitumor activity against mouse MC38 cells xenografted in PD-L1 knockout/PD1 knock-in C57BL/6J mouse assessed as tumor growth inhibition at 15 mg/kg, ip QD for 3 weeks measured after day 21; format: functional; set-up: scale not given: the % may be the effect or the level left
[16] = target: T1, Programmed cell death 1 ligand 1; experiment: Inhibition of human PD-L1 cocultured in PBMC cells assessed as inhibition of PD1/PDL1 interaction mediated increase in IFN-gamma secretion at 1 uM incubated for 72 hrs by ELISA relative to control; format: cell-based; method in brief: as §4
[17] = target: T1, Programmed cell death 1 ligand 1; experiment: Binding affinity to biotinylated human AVI-PD-L1 assessed as association constant by biolayer interferometry
Method in brief: (§5)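 Biotinylated human PD-L1/AVI at 10 μg/mL loaded on streptavidin biosensors for 300 s, then baselined. Association with compound at 20 to 0.3125 nM plus 0 nM for 180 s, then dissociation in buffer for 300 s. Data globally fitted to a 1:1 model to give ka and kdis; apparent affinity taken as their ratio.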

[18] = Initial plasma concentration in male Sprague-Dawley rat plasma at 4 mg/kg, iv measured up to 24 hrs by LC-MS/MS analysis; format: ADME, organism-based; method in brief: as §3
[19] = Acute toxicity in C57BL/6J mouse xenografted with MC38 cells assessed as change in body weight at 15 mg/kg, ip QD for 3 week; format: organism-based; details: in vivo, 504 h, time 3 weeks
Method in brief: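 Female PD-1-humanized C57BL/6J-Pdcd1^{em1(hPDCD1)/Smoc} mice, six weeks old, were acclimated 1 week. They were given 1 × 10⁶ MC38 cells (mouse PD-L1 knockout, human PD-L1 knock-in) s.c. near the hind-leg groin. Mice were randomised at 50−150 mm³ tumour volume (6 per group) and dosed 15 mg/kg ip once daily for 3 weeks. Vehicle was 0.8% DMSO/7.5% RH40 in saline. Body weight was measured twice weekly.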

[20] = Acute toxicity in C57BL/6J mouse xenografted with MC38 cells assessed as behavior changes at 15 mg/kg, ip QD for 3 week; format: organism-based; details: in vivo, 504 h, time 3 weeks
[21] = test system: Raji; experiment: Cytotoxicity against human Raji cells assessed as reduction in cell viability at 3.125 uM incubated for 24 hrs by Cell-titer glo Luminescent assay; format: cell-based; method in brief: as §1
[22] = target: T1, Programmed cell death 1 ligand 1; experiment: Binding affinity to human PD-L1 expressed in CHOK1 cells assessed as inhibition of PD1/PDL1 protein-protein interaction at 500 nM incubated for 30 mins by flow cytometry analysis relative to control; format: cell-based; details: CHO-K1; method in brief: as §2
[23] = Clearance in male Sprague-Dawley rat at 4 mg/kg, iv measured up to 24 hrs by LC-MS/MS analysis; format: ADME, organism-based; details: in vivo; method in brief: as §3
[24] = test system: RAW264.7; experiment: Cytotoxicity against mouse RAW264.7 cells assessed as reduction in cell viability at 3.125 to 100 uM incubated for 24 hrs by Cell-titer glo Luminescent assay; format: cell-based; details: raw264.7, 24 h, dose 3.125-100 µM; method in brief: as §1
[25] = target: T1, Programmed cell death 1 ligand 1; experiment: Binding affinity to biotinylated human AVI-PD-L1 assessed as dissociation rate constant by biolayer interferometry
[26] = target: T1, Programmed cell death 1 ligand 1; experiment: Binding affinity to biotinylated human AVI-PD-L1 by biolayer interferometry; method in brief: as §5
[27] = Cytotoxicity against human PBMC cells assessed as reduction in cell viability up to 100 uM incubated for 24 hrs by Cell-titer glo Luminescent assay; format: cell-based; method in brief: as §1
[28] = AUC (extrapolated) in male Sprague-Dawley rat at 4 mg/kg, iv measured up to 24 hrs by LC-MS/MS analysis; format: ADME, organism-based; details: in vivo; method in brief: as §3
[29] = AUC (0 to infinity) in male Sprague-Dawley rat plasma at 4 mg/kg, iv measured up to 24 hrs by LC-MS/MS analysis; format: ADME, organism-based; set-up: route intravenous, dose 4 mg/kg, time <=24; method in brief: as §3

T1 sequence (Q9NZQ7 whole entry): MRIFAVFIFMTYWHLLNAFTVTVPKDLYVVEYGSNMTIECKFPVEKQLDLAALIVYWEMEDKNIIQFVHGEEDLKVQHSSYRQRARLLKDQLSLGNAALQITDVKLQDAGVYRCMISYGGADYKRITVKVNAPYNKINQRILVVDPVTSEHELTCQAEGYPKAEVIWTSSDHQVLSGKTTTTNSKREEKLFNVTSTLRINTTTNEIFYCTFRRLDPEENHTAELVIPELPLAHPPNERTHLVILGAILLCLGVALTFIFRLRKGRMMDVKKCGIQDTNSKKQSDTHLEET

SMILES: COc1nc(NCc2cccc(-c3ccccc3)c2C)ccc1CNCCNC(C)=O
- EC50 [1]: 13.8 µM
- Activity [2]: Non-Toxic
- Activity [3]: Toxic
- EC50 [4]: 6.97 µM
- Activity [5]: 100%

SMILES: Cc1cc(CN[C@H](CO)C(=O)O)c(OCc2cncc(C#N)c2)cc1NCc1cccc(-c2ccccc2)c1C
- Activity [6]: Active
- Vd [7]: 2.17 L/kg
- AUC(0-t) at 24 h [8]: 905 ng·h/mL
- inhibition [9]: 72.9%
- half-life [10]: 82.8 min
- concentration at 24 h [11]: 0.5 ng/mL
- Activity [2]: Non-Toxic
- AUClast/dose [12]: 226 ng·kg·h/mL/mg
- MRT inf [13]: 29.2 min
- Activity [14]: Non-Toxic
- Activity [15]: 61.7%
- inhibition [16]: 56.8%
- association rate constant (kon) [17]: 2.17 10^6/M/s
- C0 at 24 h [18]: 4370 ng/mL
- Activity [19]: Non-Toxic
- Activity [20]: Non-Toxic
- Activity [21]: Non-Toxic
- Efficacy [22]: 97.5%
- clearance [23]: 74.5 mL/min/kg
- Activity [24]: Non-Toxic
- koff [25]: 3.53 10^-5/s
- Dissociation constant (KD) [26]: 1.62 10^-11M
- Activity [27]: Non-Toxic
- %AUCextra [28]: 0.283%
- AUC(0-inf) [29]: 908 ng·h/mL

Source: ChEMBL document CHEMBL4673285, “Design, Synthesis, and Biological Evaluation of Linear Aliphatic Amine-Linked Triaryl Derivatives as Potent Small-Molecule Inhibitors of the Programmed Cell Death-1/Programmed Cell Death-Ligand 1 Interaction with Promising Antitumor Effects In Vivo” (J Med Chem, 2020)
